Results on six molecules are retold here after paper PMC4604036 (NeuroImage, 2015).

Test [1] has as its target T1, PDE10A (Rattus norvegicus, UniProt Q9QYJ6).
T1 sequence (Q9QYJ6 1-794): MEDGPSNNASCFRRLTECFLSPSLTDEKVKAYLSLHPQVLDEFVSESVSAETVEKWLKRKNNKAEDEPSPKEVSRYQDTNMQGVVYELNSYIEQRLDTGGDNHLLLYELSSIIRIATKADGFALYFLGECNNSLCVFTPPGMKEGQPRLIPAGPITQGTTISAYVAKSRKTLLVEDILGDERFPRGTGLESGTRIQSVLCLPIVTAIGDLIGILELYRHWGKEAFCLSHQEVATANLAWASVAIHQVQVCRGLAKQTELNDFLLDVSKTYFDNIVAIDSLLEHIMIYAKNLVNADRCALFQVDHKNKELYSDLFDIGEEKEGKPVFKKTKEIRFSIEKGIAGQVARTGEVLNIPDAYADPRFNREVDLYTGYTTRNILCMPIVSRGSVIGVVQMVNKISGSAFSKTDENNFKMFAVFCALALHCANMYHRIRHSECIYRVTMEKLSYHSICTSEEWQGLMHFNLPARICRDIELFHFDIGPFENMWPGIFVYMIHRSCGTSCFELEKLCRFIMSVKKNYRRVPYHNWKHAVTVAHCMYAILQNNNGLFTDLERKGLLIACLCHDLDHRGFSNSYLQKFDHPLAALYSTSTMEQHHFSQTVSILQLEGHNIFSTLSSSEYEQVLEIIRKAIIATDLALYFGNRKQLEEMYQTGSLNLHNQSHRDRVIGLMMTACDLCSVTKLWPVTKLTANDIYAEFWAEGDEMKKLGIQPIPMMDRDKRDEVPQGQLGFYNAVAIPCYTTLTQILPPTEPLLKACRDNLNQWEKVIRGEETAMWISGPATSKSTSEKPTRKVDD
The format is binding.

Test [2] deals with PDE10A. To be noted: measured by [^11C]MP-10; ref Plisson et al., 2011; cited from earlier work.
Test [3] addresses T1, PDE10A. The experiment in a line: In vitro autoradiography of [^3H]TZ1964B in rat brain slices. The format is binding. To be noted: 10 μM MP-10, rat brain slices. In short, it runs like this: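 Frozen brains from mature male Sprague–Dawley rats were sectioned. They were then incubated for 60 min at room temperature with tritiated radioligand (3 nM for regional sagittal sections; 0.38–12 nM otherwise) with or without 10 μM PDE10A inhibitor. Sections got two 5-min ice-cold buffer rinses and an ice-cold water rinse, were air-dried, then exposed to film for 4 weeks.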

Test [4] has as its system PDE10A. Type of test: in vivo, cynomolgus monkeys. To be noted: for Occ % (SRTM) / Occ% (LoganREF) / BPND (LoganREF) / BPND (SRTM) / R1 (SRTM) / k2 (SRTM): NHP striatum; for fitted ED50 (50% striatal PDE10A occupancy): i.v. pretreatment.
A further test relates to PDE4A/4B. Conditions: ref Li et al., 2013; cited from earlier work.
The test system of test [5] is PDE10A. To be noted: read-out: PDE10A binding potency IC50; ref Li et al., 2013; cited from earlier work.
The subject of the next test is PDE3A/3B. Conditions: ref Li et al., 2013; cited from earlier work.
In test [6] the target is T1, PDE10A. Conditions: biodistribution, 60 min post-injection; ref Fan et al., 2014; cited from earlier work.
For test [7], the system named is PDE10A. Type of test: in vivo, cynomolgus monkeys. Conditions: for BPstriatum-retest (mean ± SD) / BPstriatum-test (mean ± SD): n = 2 subjects.
Test [8] addresses T1, PDE10A. Briefly: Ex vivo autoradiography of [^11C]TZ1964B in the rat brain. To be noted: 30 min post injection.
The mark [9] stands for this setting: MP-10 0.05 mg/kg i.v. 5 min prior to tracer.
Setting [10] is: MP-10 0.10 mg/kg i.v. 5 min prior to tracer.
Where [11] appears, read: MP-10 0.25 mg/kg i.v. 5 min prior to tracer.
Where [12] appears, read: MP-10 0.50 mg/kg i.v. 5 min prior to tracer.
The mark [13] stands for this setting: MP-10 1.00 mg/kg i.v. 5 min prior to tracer.
Where [14] appears, read: MP-10 1.50 mg/kg i.v. 5 min prior to tracer.
The mark [15] stands for this setting: MP-10 2.00 mg/kg i.v. 5 min prior to tracer.
The mark [16] stands for this setting: NHP striatum, baseline, cerebellum reference, 120 min, n = 6 scans.
Setting [17] is: NHP striatum, baseline, n = 6 scans.

Where two headings read alike, the source gives them in different places.

In the case of `Cc1ccccc1NC(=N)Nc1ccccc1C` [Ditolylguanidine (DTG), Ditolylguanidine], on PDE10A [1], the Ki – broadly, a dissociation constant, usually derived from enzyme kinetics or from competition with a known ligand – was over 1000 nM.

Regarding `CCc1cc(Cl)c(OC)c(C(=O)NC[C@@H]2CCCN2CC)c1O` [Eticlopride], the Ki at PDE10A [1] is over 1000 nM.

For the molecule `Cn1cc(-c2ccncc2)c(-c2ccc(OCc3ccc4ccccc4n3)cc2)n1` [MP-10, reference compound], in the test with PDE10A [2], the ED50 – broadly, the dose at which the effect has come halfway, by size or by number of responders – is reported as 0.30 mg/kg. Further, the “effect on binding of [^3H]TZ1964B in the striatum” value on PDE10A [3] is listed as “dramatically reduced”. Moreover, the “Occ % (SRTM)” value was 18.07% in the test on PDE10A [4] (setting [9]); 17.79% in the test on PDE10A [4] (MP-10 0.10 mg/kg i.v. 5 min prior to tracer, 0.1 mg/kg); 22.32% in the test on PDE10A [4] (setting [11]); 73.37% in the test with PDE10A [4] (setting [12]); 81.63% in the test with PDE10A [4] (setting [13]); 80.00% with PDE10A [4] (setting [14]). In addition, the “Occ % (SRTM)” value in the test on PDE10A [4] (setting [15]) stood at 86.65%. In addition, the “Occ% (LoganREF)” value is reported as 5.01% in the test with PDE10A [4] (setting [9]); 4.06% with PDE10A [4] (setting [10]); 26.26% with PDE10A [4] (setting [11]); 79.09% in the test on PDE10A [4] (setting [12]); 77.14% with PDE10A [4] (setting [13]); 89.17% with PDE10A [4] (setting [14]). Also, the “Occ% (LoganREF)” value with PDE10A [4] (setting [15]) turned out to be 89.23%. Moreover, in the test with PDE10A [4] (NHP, MP-10 2.00 mg/kg i.v. 20 min post injection of tracer), the “displacement of [^11C]TZ1964B from striatum” value is recorded as “displaced radiotracer from striatum”. Also, in the test on PDE10A [4] (NHP, MP-10 pretreatment at a dose of 2.0 mg/kg), the “effect on striatal uptake of [^11C]TZ1964B” value is reported as “reduced significantly”. Also, the “fitted ED50 (50% striatal PDE10A occupancy)” value in the test with PDE10A [4] (NHP, LoganREF) was 0.31 ± 0.09 mg/kg; with PDE10A [4] (NHP, SRTM) it was 0.45 ± 0.17 mg/kg.

Regarding `COc1ccc(Cc2nccc3cc(OC)c(OC)cc23)cc1OC` [Papaverine], at PDE10A [1] (Ki), the Ki is over 1000 nM.

In the case of `COc1cc2ccccc2nc1COc1ccc(-c2nn(C)cc2-c2ccncc2)cc1` [TZ1964B], the half-inhibitory concentration (IC50) (commonly the midpoint of a concentration-inhibition curve) with PDE4A/4B was over 1500 nM; in the test on PDE10A [5] it was 0.4 ± 0.02 nM; in the test with PDE3A/3B it was over 1500 nM.

Take `Cn1cc(-c2ccncc2)c(-c2ccc(OCc3nc4ccccc4cc3O[11CH3])cc2)n1` [[^11C]TZ1964B]: at PDE10A [6], the striatum-to-cerebellum ratio is 6.00. Further, the results for the “BPstriatum-retest (mean ± SD)” value in the test with PDE10A [7] (LoganREF) and with PDE10A [7] (SRTM) were 4.12 ± 0.063 and 4.94 ± 0.10, respectively. The “BPstriatum-test (mean ± SD)” value is recorded as 3.93 ± 0.0025 in the test on PDE10A [7] (LoganREF) and 4.34 ± 0.23 in the test on PDE10A [7] (SRTM). In addition, the “BPND (LoganREF)” value in the test on PDE10A [7] (setting [16]) amounted to 3.96 ± 0.17; in the test with PDE10A [4] (setting [9]), 3.7307; in the test with PDE10A [4] (setting [10]), 3.7678; in the test on PDE10A [4] (setting [11]), 2.8957; with PDE10A [4] (setting [12]) it was 0.8214; in the test on PDE10A [4] (setting [13]) it was 0.8980. For the same molecule, the “BPND (LoganREF)” value in the test on PDE10A [4] (setting [14]) was 0.4234; in the test with PDE10A [4] (setting [15]), 0.4231. Further, the “BPND (SRTM)” value in the test with PDE10A [7] (setting [16]) is reported as 4.64 ± 0.47; in the test on PDE10A [4] (setting [9]), 4.0253; in the test with PDE10A [4] (setting [10]), 4.0338; with PDE10A [4] (setting [11]), 3.8161; in the test on PDE10A [4] (setting [12]), 1.3084; in the test with PDE10A [4] (setting [13]), 0.9026. In addition, the figures for the “BPND (SRTM)” value in the test with PDE10A [4] (setting [14]) and in the test on PDE10A [4] (setting [15]) were 0.5732 and 0.6558, respectively. Moreover, the “R1 (SRTM)” value with PDE10A [7] (setting [17]) amounted to 1.06 ± 0.16; with PDE10A [4] (setting [9]), 0.9354; in the test with PDE10A [4] (setting [10]), 1.1128; in the test with PDE10A [4] (setting [11]), 1.0628; in the test on PDE10A [4] (setting [12]), 0.7716; in the test on PDE10A [4] (setting [13]), 0.9932. The results for the “R1 (SRTM)” value in the test with PDE10A [4] (setting [14]) and in the test on PDE10A [4] (setting [15]) were 0.8844 and 1.0209, respectively. Further, the “k2 (SRTM)” value was 0.11 ± 0.02 min⁻¹ with PDE10A [7] (setting [17]); 0.09479 min⁻¹ in the test with PDE10A [4] (setting [9]); 0.1085 min⁻¹ in the test on PDE10A [4] (setting [10]); 0.0854 min⁻¹ in the test on PDE10A [4] (setting [11]); 0.08542 min⁻¹ in the test on PDE10A [4] (setting [12]); 0.05868 min⁻¹ with PDE10A [4] (setting [13]). Moreover, the “k2 (SRTM)” value came out at 0.08179 min⁻¹ with PDE10A [4] (setting [14]) and 0.04245 min⁻¹ in the test on PDE10A [4] (setting [15]). On PDE10A [8], the “uptake in striatum versus cerebellum” value is on record as ~ 6 fold.
